Measurements reported in the EternaBench riboswitch data.

Test system: MS2 coat protein
Assay: apparent Kd, MS2 coat protein; higher = weaker binding; RNA-MaP array; FMN 200 µM where present
In short: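 Designs on Illumina sequencing-chip clusters, transcribed by stalled E. coli RNA polymerase, were exposed to SNAP-549-labelled MS2 coat protein in doubling steps from 0.7 or 1.5 nM up to 3 µM, without and then with constant ligand. The buffer held 100 mM Tris-HCl pH 7.5, 80 mM KCl, 4 mM MgCl2, BSA, DTT, yeast tRNA and Tween-20. Apparent Kd values are medians of filtered per-cluster binding-curve fits to green signal normalised to red-channel RNA signal and control-cluster median Fmax.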

[1] = designed as: OFF switch for flavin mononucleotide, no ligand
[2] = ligand present: flavin mononucleotide, designed as: OFF switch for flavin mononucleotide
[3] = designed as: ON switch for flavin mononucleotide, no ligand
[4] = ligand present: flavin mononucleotide, designed as: ON switch for flavin mononucleotide

Sequence	apparent Kd [1]	apparent Kd [2]	apparent Kd [3]	apparent Kd [4]
ACCUUACAUGAGGAUCACCCAUGUUAGGAUAUCUCGCUUGCGCUGUCACAGCGCAAGCAGAGAAGGGACGCGGG	35.2 nM	40.9 nM	–	–
UUGAGGUCAGGAUAUGCAUGGCGGGACUUGCGUCGUGGCGUGCAGAAGGGACAUGAGGAUCACCCAUGUGGAGG	176 nM	233 nM	–	–
AUGGUUCGGUCAGGAUAUCGUAGAUUGAAUAGUAUGAUUUACAUGAGGAUCACCCAUGUUACAUACGAGAAGGGACCGAAUCAU	15.5 nM	10.4 nM	–	–
CCCUCAAGCGAGGAUAUAAAUGCGCAUUCGCGGUUAGAAGGCGCUACAUGAGGAUCACCCAUGUAAUAAAAUGG	68.2 nM	86.4 nM	–	–
AGCUAGUCAGGAUAUACGAACAUGUCGAAAGACGUGAGGGAACAUGAGGAUCACCCAUGUAGAAGGGACUAGCA	30.6 nM	36.2 nM	–	–
GCCAUCGCAUGAGGAUAUGGCACCGUUUCGGUGCCAGAAGGCAUGUCUUAAGACAUGAGGAUCACCCAUGUAGUUAAGAUGGCA	–	–	860 nM	56.9 nM
GGAUCGAGUGUGAGGAUAUACCACUGGAUACAGUGGUAGAAGGCACAUGAGGAUCACCCAUGUCCCUACGAUCC	32.9 nM	204 nM	–	–
GUAGCUACAUGAGGAUCACCCAUGUAGGAUAUCGCUAUUGUAAUCAUGUUACAUGAUUACAAUAGCGAGAAGGACGUUAGCUAC	6.5 nM	7.16 nM	–	–
GCCAACUUAUGAGGAUAUGGCACCUUAUUGGUGCCAGAAGGCAUGUCUAUUGACAUGAGGAUCACCCAUGUAUUAUAGUUGGCA	–	–	715 nM	159 nM
GAGUGGAGGUAAGGAUAUACAAUGAUAAUCACAGUAGAAGGUACUAACAUGAGGAUCACCCAUGUAGGACUAUACCAGAGAGGG	–	–	17.4 nM	18 nM
GUAGAUAGAUAGAAGGUAUGGUAUUAGAUUAAAUAAGGAUAUAUGAACAUGAGGAUCACCCAUGUAUUAUGGGAUAGAUAGACU	–	–	228 nM	153 nM
AAACAUGUCCGAGGAUAUCUGGAAACAUUUUCAAGAGAAGGCGGACAUGAGGAUCACCCAUGUCUCUCCUCAUCAACUACAAAU	21.2 nM	181 nM	–	–
GCGCAGUCAGGAUAUGCCGCUUGCGAUCACCGUUGGCAAAGGCAGAAGGGACAUGAGGAUCACCCAUGUGGCGC	19.3 nM	22.9 nM	–	–
AAAUAAAUCACAGGAUAUCUAGGGAUACAUGAGGAUCACCCAUGUUUGCAAAGAGAAGGGUGACAGUAUUAUCAGAUCAACAAU	–	–	210 nM	38.1 nM
CUUAAACAUGAGGAUCACCCAUGUCAGGAUAUGAUACUAUGUACUUCGGUACAUAGUAUCAGAAGGGAUAUGAA	49 nM	64.8 nM	–	–
GGUGAAUGAACAUGAGGAUCACCCAUGUACAGGAAACUGAAUGAGGAUAUCCAUAGCAAAGCUAUGGAGAAGGUAUGGGUCACC	–	–	40.5 nM	44.9 nM
GCUAUGUCAGGAUAUGCUAGUGCUAGUGAAAGCUAGUGCUAGUAGAAGGGACAUGAGGAUCACCCAUGUGUAGU	108 nM	374 nM	–	–
GCCAACUUAUGAGGAUAUGGCACCUUAUUGGUGCCAGAAGGCAUGUGUAUUCACAUGAGGAUCACCCAUGUAUUAUAGUUGGCA	–	–	498 nM	48.1 nM
ACAUGAGAGAUAGGAUAUCUUGUACCUACAUGUGACAUGAGGAUCACCCAUGUGGUAAGUAUGAGGGAGAAGGGUCAGAUAUGU	–	–	57.9 nM	55.9 nM
AUCAGCUCGUCAGGAUAUACGUCACUGCGUCAGUAGUGUGGUAAGAUCACAUGAGGAUCACCCAUGUAGAAGGGACGAGCUGAU	14.5 nM	284 nM	–	–
GUGUAGUUAGGAUAUGCUGGAAUCUAGCGAAGCUAGGUUCCACAUGAGGAUCACCCAUGUAGAAGGGACUACAC	–	73 nM	–	–
CGAUAGUGUAGUUAUCCGUAGCGAACAUGAGGAUCACCCAUGUAGGAUAUGUUACUAAACUAGUAACAGAAGGGCAUGAGUCUU	28.6 nM	75.6 nM	–	–
UCGUUCCGUGUAGGAUAUUGGCCUUCUCUGGGCCGAGAAGGACAUGAGGAUCACCCAUGUAUGUUAUUAUCGCGCGUGGCGCAU	26.9 nM	84.9 nM	–	–
